Measured values as given in ChEMBL document CHEMBL4390675, “Dopamine D4 Receptor-Selective Compounds Reveal Structure-Activity Relationships that Engender Agonist Efficacy” (J Med Chem, 2019).
Active and inactive are the calls of the source. No cut-off for these calls is given here.

What was measured:
D(3) dopamine receptor [1] = molecular target: T1, D(3) dopamine receptor (Homo sapiens, UniProt P35462); assay: Displacement of [3H]N-methylspiperone from human D3 receptor expressed in HEK293 cell membranes measured after 60 mins by scintillation counting method
T1 sequence (P35462 whole entry): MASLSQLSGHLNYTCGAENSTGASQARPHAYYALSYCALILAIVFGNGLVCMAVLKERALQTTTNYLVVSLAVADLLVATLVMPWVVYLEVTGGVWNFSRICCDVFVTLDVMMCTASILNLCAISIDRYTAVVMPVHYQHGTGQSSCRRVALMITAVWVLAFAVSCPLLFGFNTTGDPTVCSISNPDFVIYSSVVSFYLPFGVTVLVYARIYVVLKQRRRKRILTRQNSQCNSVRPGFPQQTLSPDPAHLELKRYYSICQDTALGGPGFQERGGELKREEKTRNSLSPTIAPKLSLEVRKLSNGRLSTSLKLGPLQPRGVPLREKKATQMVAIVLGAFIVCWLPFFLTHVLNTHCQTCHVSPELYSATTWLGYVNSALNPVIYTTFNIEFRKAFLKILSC
Summary of the method: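 HEK293 cells stably expressing human D3R; membranes in EBSS buffer pH 7.4, stored at −80 °C. 20 μg protein/well with 0.4 nM [3H]N-methylspiperone (final), half-log dilutions in 30% DMSO, in triplicate. 60 min at room temperature, then GF/B filtration. Nonspecific binding with 10 μM (+)-butaclamol.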

D(4) dopamine receptor [2] = molecular target: T2, D(4) dopamine receptor (Homo sapiens, UniProt P21917); assay: Displacement of [3H]N-methylspiperone from human D4.4 receptor expressed in HEK293 cell membranes measured after 60 mins by scintillation counting method
T2 sequence (P21917 whole entry): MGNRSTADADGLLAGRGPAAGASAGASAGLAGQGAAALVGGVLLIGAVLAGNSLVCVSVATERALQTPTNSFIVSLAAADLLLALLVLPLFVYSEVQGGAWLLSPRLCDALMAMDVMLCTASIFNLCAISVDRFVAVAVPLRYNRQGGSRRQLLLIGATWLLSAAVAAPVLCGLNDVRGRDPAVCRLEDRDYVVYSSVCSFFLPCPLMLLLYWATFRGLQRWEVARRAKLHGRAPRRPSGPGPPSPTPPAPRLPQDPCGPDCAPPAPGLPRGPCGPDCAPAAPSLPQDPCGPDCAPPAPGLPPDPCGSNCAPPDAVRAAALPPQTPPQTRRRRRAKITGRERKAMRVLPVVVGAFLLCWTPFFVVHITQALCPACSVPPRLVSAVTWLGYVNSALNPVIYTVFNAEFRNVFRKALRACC
Summary of the method: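 Frozen HEK293 membranes stably expressing human D4.4R (30 μg/well) in EBSS-bicarbonate buffer, pH 7.4, were incubated with 0.4 nM [3H]N-methylspiperone and half-log compound dilutions (30% DMSO vehicle) for 60 min at room temperature. Nonspecific binding was defined by 10 μM (+)-butaclamol. Samples were filtered on GF/B filters and counted by scintillation.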

D(2) dopamine receptor [3] = molecular target: T3, D(2) dopamine receptor (Homo sapiens, UniProt P14416); assay: Agonist activity at human D2L receptor expressed in CHOK1 cells assessed as inhibition of forskolin-induced cAMP accumulation measured after 30 mins by Eu-cAMP tracer based TR-FRET assay; type: cell-based
T3 sequence (P14416 whole entry, canonical isoform): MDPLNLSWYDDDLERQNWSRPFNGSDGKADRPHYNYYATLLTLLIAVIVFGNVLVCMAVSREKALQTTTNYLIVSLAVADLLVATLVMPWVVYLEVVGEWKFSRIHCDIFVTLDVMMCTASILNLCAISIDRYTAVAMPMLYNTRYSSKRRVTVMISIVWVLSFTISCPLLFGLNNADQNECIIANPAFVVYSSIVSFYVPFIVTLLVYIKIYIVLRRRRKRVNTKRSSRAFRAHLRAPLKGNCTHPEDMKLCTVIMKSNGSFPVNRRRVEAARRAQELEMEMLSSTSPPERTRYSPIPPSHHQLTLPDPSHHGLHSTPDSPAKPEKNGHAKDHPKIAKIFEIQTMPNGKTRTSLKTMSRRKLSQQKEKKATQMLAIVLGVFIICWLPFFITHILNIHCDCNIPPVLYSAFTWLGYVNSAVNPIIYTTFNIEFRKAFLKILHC
Summary of the method: (§1)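 LANCE Ultra TR-FRET cAMP assay in CHO-K1 cells stably expressing human D2R long isoform or D4R. Cells were plated in HBSS/5 mM HEPES/0.2 μM metabisulfite, then immediately given compound plus forskolin (10 μM final) for 30 min at room temperature. Eu-cAMP tracer and ULight-anti-cAMP were added for 2 h in the dark. Values are % of maximal dopamine signal, nonlinear regression of triplicate runs, n = 3–4.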

D(2) dopamine receptor [4] = molecular target: T3, D(2) dopamine receptor; assay: Antagonist activity at human D2L receptor expressed in CHOK1 cells assessed as suppression of dopamine-induced inhibition of forskolin-stimulated cAMP accumulation measured after 30 mins by Eu-cAMP tracer based TR-FRET assay relative to dopamine; type: cell-based; settings: 0.5 h
D(4) dopamine receptor [5] = molecular target: T2, D(4) dopamine receptor; assay: Agonist activity at human D4 receptor expressed in CHOK1 cells assessed as inhibition of forskolin-induced cAMP accumulation measured after 30 mins by Eu-cAMP tracer based TR-FRET assay; type: functional, cell-based; summary of the method: as §1
D(4) dopamine receptor [6] = molecular target: T2, D(4) dopamine receptor; assay: Antagonist activity at human D4 receptor expressed in CHOK1 cells assessed as suppression of dopamine-induced inhibition of forskolin-stimulated cAMP accumulation measured after 30 mins by Eu-cAMP tracer based TR-FRET assay; type: functional, cell-based
D(2) dopamine receptor [7] = molecular target: T3, D(2) dopamine receptor; assay: Agonist activity at human D2L receptor expressed in CHOK1 cells assessed as induction of beta-arrestin recruitment measured after 90 mins by luminescence assay; type: cell-based
Summary of the method: (§2)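 PathHunter enzyme-complementation assay in CHO-K1 cells stably expressing human D2R long isoform, D3R or D4R, seeded overnight in Ham's F12/10% FBS. Compounds were diluted in PBS with 0.2 μM sodium metabisulfite and applied at multiple concentrations for 90 min at 37 °C. Detection reagent was added for 45–60 min at room temperature, then luminescence was read. Values are % of maximal dopamine response, from nonlinear regression of triplicate runs, mean ± SEM, n = 3–4.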

D(2) dopamine receptor [8] = molecular target: T3, D(2) dopamine receptor; assay: Antagonist activity at human D2L receptor expressed in CHOK1 cells assessed as inhibition of dopamine-induced beta-arrestin recruitment measured after 90 mins by luminescence assay relative to control; type: cell-based
Summary of the method: (§3)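 Antagonist-mode PathHunter β-arrestin assay in CHO-K1 cells stably expressing human D2R long isoform or D3R, seeded overnight. Compound dilutions in PBS with 0.2 μM metabisulfite were co-incubated with an EC80 dopamine concentration for 90 min at 37 °C. Detection reagent was added for 45–60 min at room temperature, then luminescence was read. Values are % of dopamine EC80 response, from nonlinear regression of triplicate runs, n = 3–4.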

D(2) dopamine receptor [9] = molecular target: T3, D(2) dopamine receptor; assay: Antagonist activity at human D2L receptor expressed in CHOK1 cells assessed as inhibition of dopamine-induced beta-arrestin recruitment measured after 90 mins by luminescence assay; type: cell-based; summary of the method: as §3
D(3) dopamine receptor [10] = molecular target: T1, D(3) dopamine receptor; assay: Agonist activity at human D3 receptor expressed in CHOK1 cells assessed as induction of beta-arrestin recruitment measured after 90 mins by luminescence assay; type: cell-based; summary of the method: as §2
D(3) dopamine receptor [11] = molecular target: T1, D(3) dopamine receptor; assay: Antagonist activity at human D3 receptor expressed in CHOK1 cells assessed as inhibition of dopamine-induced beta-arrestin recruitment measured after 90 mins by luminescence assay; type: cell-based; summary of the method: as §3
D(4) dopamine receptor [12] = molecular target: T2, D(4) dopamine receptor; assay: Agonist activity at human D4 receptor expressed in CHOK1 cells assessed as induction of beta-arrestin recruitment measured after 90 mins by luminescence assay; type: cell-based; summary of the method: as §2
D(4) dopamine receptor [13] = molecular target: T2, D(4) dopamine receptor; assay: Antagonist activity at human D4 receptor expressed in CHOK1 cells assessed as inhibition of dopamine-induced beta-arrestin recruitment measured after 90 mins by luminescence assay; type: cell-based; settings: read-out: IC50
D(2) dopamine receptor [14] = molecular target: T3, D(2) dopamine receptor; assay: Agonist activity at human D2L receptor expressed in CHOK1 cells assessed as inhibition of forskolin-induced cAMP accumulation measured after 30 mins by Eu-cAMP tracer based TR-FRET assay relative to dopamine; type: cell-based; settings: 0.5 h
[15] = molecular target: T4, D(4) dopamine receptor (Homo sapiens) (UniProt P21917); assay: Agonist activity at human D4 receptor expressed in CHOK1 cells assessed as inhibition of forskolin-induced cAMP accumulation measured after 30 mins by Eu-cAMP tracer based TR-FRET assay relative to dopamine; type: functional, cell-based; summary of the method: as §1
T4 sequence (whole entry): T2 sequence (P21917 whole entry)

[16] = molecular target: T4, D(4) dopamine receptor (Homo sapiens); assay: Antagonist activity at human D4 receptor expressed in CHOK1 cells assessed as suppression of dopamine-induced inhibition of forskolin-stimulated cAMP accumulation measured after 30 mins by Eu-cAMP tracer based TR-FRET assay relative to dopamine; type: functional, cell-based; set-up: concentration or dose not given beside the values
D(2) dopamine receptor [17] = molecular target: T3, D(2) dopamine receptor; assay: Agonist activity at human D2L receptor expressed in CHOK1 cells assessed as induction of beta-arrestin recruitment measured after 90 mins by luminescence assay relative to control; type: cell-based
Summary of the method: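 PathHunter enzyme-complementation assay in CHO-K1 cells stably expressing human D2R long isoform, seeded 2625 cells/well and incubated overnight. Compounds diluted in PBS with 0.2 μM sodium metabisulfite, tested at multiple concentrations, 90 min at 37 °C. Detection reagent then 45–60 min at room temperature, luminescence read. Normalized to maximal dopamine response. Nonlinear regression of triplicate runs, n = 3–4.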

[18] = molecular target: T4, D(4) dopamine receptor (Homo sapiens); assay: Agonist activity at human D4 receptor expressed in CHOK1 cells assessed as induction of beta-arrestin recruitment measured after 90 mins by luminescence assay relative to control; type: cell-based; summary of the method: as §2
[19] = molecular target: T4, D(4) dopamine receptor (Homo sapiens); assay: Antagonist activity at human D4 receptor expressed in CHOK1 cells assessed as inhibition of dopamine-induced beta-arrestin recruitment measured after 90 mins by luminescence assay relative to control; type: cell-based; set-up: concentration or dose not given beside the values
D(3) dopamine receptor [20] = molecular target: T1, D(3) dopamine receptor; assay: Displacement of [3H](R)-(+)-7-OH-DPAT from human D3 receptor expressed in HEK293 cell membranes measured after 90 mins by scintillation counting method
Summary of the method: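 Fresh HEK293 hD3R membranes (40 μg/well) in 50 mM Tris, 10 mM MgCl2, 1 mM EDTA, pH 7.4 were incubated with 0.5 nM [3H]-(R)-(+)-7-OH-DPAT and half-log compound dilutions in 30% DMSO for 90 min at room temperature. Nonspecific binding was defined with 10 μM (+)-butaclamol. Samples were filtered on PEI-soaked GF/B filters and counted by scintillation.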

D(3) dopamine receptor [21] = molecular target: T1, D(3) dopamine receptor; assay: Agonist activity at human D3 receptor expressed in CHOK1 cells assessed as induction of beta-arrestin recruitment measured after 90 mins by luminescence assay relative to control; type: cell-based; summary of the method: as §2
[22] = molecular target: D(1A) dopamine receptor (Homo sapiens) (UniProt P21728); assay: Agonist activity at D1 receptor (unknown origin) stably expressed in CHOK1 cells assessed as induction of beta-arrestin recruitment measured after 90 mins by luminescence assay; type: cell-based
Chain of D(1A) dopamine receptor (Homo sapiens) (P21728 whole entry): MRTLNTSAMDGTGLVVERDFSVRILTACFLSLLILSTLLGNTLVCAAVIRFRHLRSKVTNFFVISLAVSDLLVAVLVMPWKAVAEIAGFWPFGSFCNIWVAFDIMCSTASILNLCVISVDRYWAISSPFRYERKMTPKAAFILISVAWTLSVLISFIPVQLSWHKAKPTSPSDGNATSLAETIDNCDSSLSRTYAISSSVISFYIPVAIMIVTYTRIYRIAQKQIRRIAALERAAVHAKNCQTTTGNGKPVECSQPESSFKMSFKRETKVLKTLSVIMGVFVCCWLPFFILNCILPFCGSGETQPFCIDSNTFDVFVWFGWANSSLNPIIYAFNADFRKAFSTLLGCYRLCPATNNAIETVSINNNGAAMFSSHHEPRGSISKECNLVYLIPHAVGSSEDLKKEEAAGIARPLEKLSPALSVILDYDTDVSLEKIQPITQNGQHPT

[23] = molecular target: D(1B) dopamine receptor (Homo sapiens) (UniProt P21918); assay: Agonist activity at D5 receptor (unknown origin) stably expressed in CHOK1 cells assessed as induction of beta-arrestin recruitment measured after 90 mins by luminescence assay; type: cell-based
Chain of D(1B) dopamine receptor (Homo sapiens) (P21918 whole entry): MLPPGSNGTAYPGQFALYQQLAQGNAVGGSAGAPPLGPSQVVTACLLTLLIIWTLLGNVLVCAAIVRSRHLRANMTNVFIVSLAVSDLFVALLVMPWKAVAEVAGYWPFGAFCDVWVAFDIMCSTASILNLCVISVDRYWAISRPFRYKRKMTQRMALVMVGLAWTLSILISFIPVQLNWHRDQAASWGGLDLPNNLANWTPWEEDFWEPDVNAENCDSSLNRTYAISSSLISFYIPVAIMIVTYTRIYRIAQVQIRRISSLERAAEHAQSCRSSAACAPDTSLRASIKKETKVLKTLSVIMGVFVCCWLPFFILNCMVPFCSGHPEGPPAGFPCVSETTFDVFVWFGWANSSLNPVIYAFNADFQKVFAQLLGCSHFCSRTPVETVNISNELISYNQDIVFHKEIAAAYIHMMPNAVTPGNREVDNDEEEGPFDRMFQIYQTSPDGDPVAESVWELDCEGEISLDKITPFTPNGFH

[24] = molecular target: D(1A) dopamine receptor (Homo sapiens) (UniProt P21728); assay: Antagonist activity at D1 receptor (unknown origin) stably expressed in CHOK1 cells assessed as inhibition of dopamine-induced beta-arrestin recruitment measured after 90 mins by luminescence assay; type: cell-based
[25] = molecular target: D(1B) dopamine receptor (Homo sapiens) (UniProt P21918); assay: Antagonist activity at D5 receptor (unknown origin) stably expressed in CHOK1 cells assessed as inhibition of dopamine-induced beta-arrestin recruitment measured after 90 mins by luminescence assay; type: cell-based

Row | SMILES | Ki (D(3) dopamine receptor [1]) [µM] | Ki (D(4) dopamine receptor [2]) [µM] | EC50 (D(2) dopamine receptor [3]) | inhibition (INH) (D(2) dopamine receptor [4]) [%] | EC50 (D(4) dopamine receptor [5]) | IC50 (D(4) dopamine receptor [6]) [µM] | EC50 (D(2) dopamine receptor [7]) | INH (D(2) dopamine receptor [8]) | IC50 (D(2) dopamine receptor [9]) | EC50 (D(3) dopamine receptor [10]) | IC50 (D(3) dopamine receptor [11]) | EC50 (D(4) dopamine receptor [12]) | IC50 (D(4) dopamine receptor [13]) [µM] | Emax (D(2) dopamine receptor [14]) [%] | EC50 (D(4) dopamine receptor [5]; read-out: EC50) [µM] | Emax (D(2) dopamine receptor [17]) [%] | EC50 (D(3) dopamine receptor [10]; read-out: EC50) [µM] | other results
1 | O=C(CN1CCN(c2ccc(Cl)cn2)CC1)Nc1cncnc1 | > 50 | > 50 | Not Active | 76.2 | Not Active | > 100 | Not Active | Not Active | Not Active | Not Active | Not Active | Not Active | > 100 |  |  |  |  | 
2 | O=C(CN1CCN(c2ccccn2)CC1)Nc1cccnc1 | > 50 | 6.41 |  | 100 |  | 86.5 |  |  | Not Active |  | Not Active |  | 25.8 | 38.6 | 1.07 | 21.3 | 2.8 | Emax [15]: 47.3%; inhibition [16]: 100%; Emax [18]: 19%; EC50 (D(4) dopamine receptor [12]; read-out: EC50): 2.66 µM; inhibition [19]: 100%
3 | O=C(CN1CCN(c2ccc(Cl)cn2)CC1)Nc1cccnc1 | > 50 | 5 | Not Active | 100 | Not Active | 40 | Not Active | Not Active | Not Active | Not Active | Not Active | Not Active | 23.4 |  |  |  |  | 
4 | Cc1cccc(NC(=O)CCN2CCC(c3ccccn3)CC2)c1 | 3.04 | > 10 |  |  |  | 6.34 |  | 72.1% |  |  |  | Not Active | 3.8 | 83.1 | 0.349 | 48.9 | 0.97 | Ki (D(3) dopamine receptor [20]): 0.51 µM; Emax (D(3) dopamine receptor [21]): 55.4%; IC50 (D(3) dopamine receptor [11]; read-out: IC50): > 50 µM; Activity [22]: inactive; Activity [23]: inactive; inhibition [24]: inactive; inhibition [25]: inactive
